Measured values published in ChEMBL document CHEMBL3272023, “Metabolic formation and synthesis of 1-(3-chlorophenyl)-2(4-hydroxyphenyl)-1-methyl-2(2 pyridine)ethanol. A potential hypocholesteremic agent” (J Med Chem, 1976).

Columns and labels:
Settings in all cases: in vivo
[1] = Drug metabolism in Sprague-Dawley rat urine at 15.6 uCi, ip using hexane-chloroform-acetic acid at 6:3:1 ratio TLC system I; format: ADME, organism-based
Summary of the method: (§1)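 Urine from two rats (250 g) given 300 mg/kg (15.6 µCi) ip was examined by TLC, directly and before/after enzymatic hydrolysis (pH 5.8, 37°, 72 h). Standards were located by fluorescence quenching. Radioactivity was measured by scintillation counting of 0.5-cm silica gel strips scraped from the plates.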

[2] = Retardation factor of the compound in Sprague-Dawley rat urine at 15.6 uCi, ip using hexane-chloroform-acetic acid at 6:3:1 ratio TLC system I; format: physicochemical, organism-based; summary of the method: as §1
[3] = Drug metabolism in Sprague-Dawley rat urine at 15.6 uCi, ip using benzene-methanol at 8:2 ratio TLC system II; format: ADME, organism-based; summary of the method: as §1
[4] = Drug excretion in Sprague-Dawley rat assessed as radioactivity in urine at 1.71 uCi, ip measured on day 7; format: ADME, organism-based
Summary of the method: (§2)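 Three male rats (250 ± 10 g), each in its own metabolic cage with diet and water ad libitum, given 40 mg/kg ³H-labelled drug (1.71 µCi) ip as 1 ml aqueous 0.26% Tween 80 suspension. Urine and feces collected at 11 h, then daily for 13 days. Feces air-dried, powdered, oxidized and counted. Tissues assayed after sacrifice on day 14.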

[5] = Drug excretion in Sprague-Dawley rat assessed as total radioactivity in feces at 1.71 uCi, ip; format: ADME; summary of the method: as §2
[6] = Drug metabolism in Sprague-Dawley rat urine at 15.6 uCi, ip using Et2O TLC system; format: ADME, organism-based; summary of the method: as §1
[7] = Drug metabolism in Sprague-Dawley rat urine assessed as hydroxylated 2-benzylpyridine at 15.6 uCi, ip by gas chromatography-mass spectrometry; format: ADME, organism-based
Summary of the method: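 Two rats (250 g) dosed ip at 300 mg/kg (15.6 µCi). Urine hydrolysed at pH 5.8, 37°, 72 h with Helix pomatia glucuronidase/arylsulfatase or bovine liver β-glucuronidase. Preparative TLC in system II; the radioactive band at Rf 0.6 extracted into Et2O and silylated (bis(trimethylsilyl)acetamide/triethylamine). GLC on 3% SE-30, fractions counted, radioactive peak sent to MS.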

[8] = Drug excretion in Sprague-Dawley rat assessed as radioactivity in feces at 1.71 uCi, ip measured on day 1
[9] = Drug excretion in Sprague-Dawley rat assessed as radioactivity in feces at 1.71 uCi, ip measured on day 13; format: ADME, organism-based; summary of the method: as §2
[10] = Drug excretion in Sprague-Dawley rat assessed as radioactivity in urine at 1.71 uCi, ip measured on day 1; format: ADME, organism-based; summary of the method: as §2

For CC(O)(c1cccc(Cl)c1)C(c1ccccc1)c1ccccn1 (stereo not given), the Drug metabolism [1] was “metabolite_notdetected”, the Rf [2] was 0.56 and the Drug metabolism [3] was “metabolite_detected”. For the same compound, the Drug excretion [4] was < 1%, the Drug excretion [5] was 25% and the Drug metabolism [6] was “metabolite_detected”. For the same compound, the Drug metabolism [7] was “metabolite_detected”, the Drug excretion [8] was 7% and the Drug excretion [9] was < 1%. The Drug excretion [10] was 5%.
